Results: ChEMBL document CHEMBL3407461 (J Med Chem, 2014)

Key:
[1] = test system: Mus musculus; test: Antinociceptive activity in chronic constriction injury neutropathic pain CD-1 mouse model assessed as time for peak protection at 3 umol/kg, po; format: functional
Method in brief: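 Male CD-1 mice (25−30 g), chronic constriction injury of left sciatic nerve (Bennett model) under isoflurane. Dosed by gavage (3 μmol/kg, 0.2 mL) at peak mechano-allodynia on day 7; vehicle 10% DMSO in 0.5% methylcellulose. Paw withdrawal threshold (g) measured on the ipsilateral hind paw from 30 min to 5 h post dose. Expressed as % reversal, mean ± SEM over n animals.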

[2] = test system: Mus musculus; test: Antinociceptive activity in chronic constriction injury neutropathic pain CD-1 mouse model at 3 umol/kg, po after 3 hrs post dose relative to control; format: functional
[3] = test system: Mus musculus; test: Antinociceptive activity in chronic constriction injury neutropathic pain CD-1 mouse model assessed as maximum protection on ipsilateral hind paw at 3 umol/kg, po after 30 mins to 5 hrs post dose relative to control; format: functional; conditions: CD-1, po
[4] = test system: CHO; test: Selectivity ratio of Ki for mouse A3 adenosine receptor expressed in HEK293 cells to Ki for human recombinant A3 adenosine receptor expressed in CHO cells; format: cell-based
[5] = target: T1, Adenosine receptor A1 (Homo sapiens) (UniProt P30542); test: Displacement of [3H]R-PIA from human recombinant A1 adenosine receptor expressed in CHO cells at 10 uM after 60 mins by liquid scintillation counting; format: cell-based
T1 sequence (whole entry): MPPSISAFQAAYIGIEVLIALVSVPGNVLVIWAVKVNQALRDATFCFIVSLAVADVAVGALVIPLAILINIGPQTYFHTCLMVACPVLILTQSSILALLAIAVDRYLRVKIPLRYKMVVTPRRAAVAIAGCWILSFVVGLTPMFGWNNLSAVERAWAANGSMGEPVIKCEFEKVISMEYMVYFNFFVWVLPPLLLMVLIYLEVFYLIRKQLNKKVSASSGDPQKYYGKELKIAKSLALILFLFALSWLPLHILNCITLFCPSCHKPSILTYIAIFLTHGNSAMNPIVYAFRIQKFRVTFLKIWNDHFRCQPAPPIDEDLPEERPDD

[6] = target: T2, Adenosine receptor A1 (Mus musculus) (UniProt Q60612); test: Displacement of [125I]I-AB-MECA from mouse A1 adenosine receptor expressed in HEK293 cells at 10 uM after 60 mins by liquid scintillation counting
T2 sequence (whole entry): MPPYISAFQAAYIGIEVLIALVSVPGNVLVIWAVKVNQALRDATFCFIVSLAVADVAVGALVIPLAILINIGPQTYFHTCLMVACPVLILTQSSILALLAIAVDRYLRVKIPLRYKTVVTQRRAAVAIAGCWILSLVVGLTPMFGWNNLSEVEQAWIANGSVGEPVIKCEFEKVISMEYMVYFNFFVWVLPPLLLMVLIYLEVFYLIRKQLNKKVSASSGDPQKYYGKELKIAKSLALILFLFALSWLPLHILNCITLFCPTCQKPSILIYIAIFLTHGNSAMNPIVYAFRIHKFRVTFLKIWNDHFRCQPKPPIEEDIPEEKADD

[7] = target: Adenosine receptor A2a (Homo sapiens) (UniProt P29274); test: Displacement of [3H]CGS21680 from human recombinant A2A adenosine receptor expressed in HEK293 cells at 10 uM after 60 mins by liquid scintillation counting; format: cell-based
[8] = target: Adenosine receptor A2a (Mus musculus) (UniProt Q60613); test: Displacement of [3H]CGS21680 from mouse A2A adenosine receptor expressed in HEK293 cells at 10 uM after 60 mins by liquid scintillation counting; format: cell-based
[9] = target: T3, Adenosine receptor A3 (Mus musculus) (UniProt Q61618); test: Agonist activity at mouse A3 adenosine receptor expressed in HEK293 cells assessed as inhibition of forskolin-stimulated cAMP production after 15 mins relative to control; format: functional, cell-based
T3 sequence (whole entry): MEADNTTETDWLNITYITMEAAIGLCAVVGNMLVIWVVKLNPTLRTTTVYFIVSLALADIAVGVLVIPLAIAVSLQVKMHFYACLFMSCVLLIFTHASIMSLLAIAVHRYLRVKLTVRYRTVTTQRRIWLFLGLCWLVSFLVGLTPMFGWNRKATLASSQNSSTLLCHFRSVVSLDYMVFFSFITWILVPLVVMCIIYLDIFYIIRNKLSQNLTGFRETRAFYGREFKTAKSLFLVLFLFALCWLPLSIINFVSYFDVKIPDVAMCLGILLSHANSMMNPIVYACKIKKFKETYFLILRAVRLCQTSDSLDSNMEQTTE
Method in brief: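 2 × 10^5 cells/tube, coincubated with forskolin 10 μM plus ligand for 15 min at 37 °C with shaking. Stopped with HCl. cAMP in supernatant measured by competitive binding.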

[10] = target: Voltage-gated inwardly rectifying potassium channel KCNH2 (Homo sapiens, UniProt Q12809); test: Inhibition of human ERG by PDSP screening
Voltage-gated inwardly rectifying potassium channel KCNH2, sequence (Q12809 whole entry): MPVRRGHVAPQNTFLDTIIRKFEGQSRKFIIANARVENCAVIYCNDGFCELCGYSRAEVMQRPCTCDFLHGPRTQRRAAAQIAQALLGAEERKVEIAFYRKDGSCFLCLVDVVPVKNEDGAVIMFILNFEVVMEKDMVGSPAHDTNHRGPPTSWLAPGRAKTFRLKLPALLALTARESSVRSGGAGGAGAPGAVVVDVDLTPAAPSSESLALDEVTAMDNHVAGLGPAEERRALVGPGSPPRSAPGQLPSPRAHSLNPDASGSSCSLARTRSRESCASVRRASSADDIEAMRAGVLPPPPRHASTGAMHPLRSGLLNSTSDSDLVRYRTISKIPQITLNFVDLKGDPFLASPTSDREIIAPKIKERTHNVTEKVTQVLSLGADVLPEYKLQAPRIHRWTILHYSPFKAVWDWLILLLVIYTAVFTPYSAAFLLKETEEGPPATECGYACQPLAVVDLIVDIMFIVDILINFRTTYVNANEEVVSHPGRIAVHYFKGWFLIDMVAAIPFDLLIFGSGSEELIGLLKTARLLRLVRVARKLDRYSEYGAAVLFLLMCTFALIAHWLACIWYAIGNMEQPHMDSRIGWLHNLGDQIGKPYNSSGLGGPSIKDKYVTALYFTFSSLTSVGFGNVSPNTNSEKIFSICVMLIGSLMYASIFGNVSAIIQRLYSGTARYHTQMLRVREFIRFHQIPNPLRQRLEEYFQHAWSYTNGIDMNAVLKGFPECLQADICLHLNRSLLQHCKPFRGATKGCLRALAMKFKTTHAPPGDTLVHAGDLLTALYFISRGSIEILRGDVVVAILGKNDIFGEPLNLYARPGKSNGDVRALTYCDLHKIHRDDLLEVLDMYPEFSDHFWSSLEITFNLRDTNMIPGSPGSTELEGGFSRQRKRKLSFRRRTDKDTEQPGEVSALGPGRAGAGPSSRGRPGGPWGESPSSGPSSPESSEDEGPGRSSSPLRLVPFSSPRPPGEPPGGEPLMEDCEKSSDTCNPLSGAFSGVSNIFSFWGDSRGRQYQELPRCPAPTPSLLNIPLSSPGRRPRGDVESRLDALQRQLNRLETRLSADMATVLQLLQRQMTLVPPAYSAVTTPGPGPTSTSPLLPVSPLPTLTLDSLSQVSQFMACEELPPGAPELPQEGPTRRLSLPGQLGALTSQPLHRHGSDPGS

Adenosine receptor A2a (Homo sapiens), sequence (P29274 whole entry): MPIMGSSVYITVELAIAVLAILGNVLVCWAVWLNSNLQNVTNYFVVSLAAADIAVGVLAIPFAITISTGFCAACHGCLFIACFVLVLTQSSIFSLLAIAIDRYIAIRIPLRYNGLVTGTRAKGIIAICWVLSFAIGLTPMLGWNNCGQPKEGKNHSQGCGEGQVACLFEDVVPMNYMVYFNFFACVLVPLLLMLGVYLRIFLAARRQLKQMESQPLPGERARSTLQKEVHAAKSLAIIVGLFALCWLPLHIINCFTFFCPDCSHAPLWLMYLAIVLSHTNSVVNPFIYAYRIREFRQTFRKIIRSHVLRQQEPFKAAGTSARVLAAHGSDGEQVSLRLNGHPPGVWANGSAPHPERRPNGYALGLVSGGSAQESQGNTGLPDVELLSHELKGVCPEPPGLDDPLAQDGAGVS
Adenosine receptor A2a (Mus musculus), sequence (Q60613 whole entry): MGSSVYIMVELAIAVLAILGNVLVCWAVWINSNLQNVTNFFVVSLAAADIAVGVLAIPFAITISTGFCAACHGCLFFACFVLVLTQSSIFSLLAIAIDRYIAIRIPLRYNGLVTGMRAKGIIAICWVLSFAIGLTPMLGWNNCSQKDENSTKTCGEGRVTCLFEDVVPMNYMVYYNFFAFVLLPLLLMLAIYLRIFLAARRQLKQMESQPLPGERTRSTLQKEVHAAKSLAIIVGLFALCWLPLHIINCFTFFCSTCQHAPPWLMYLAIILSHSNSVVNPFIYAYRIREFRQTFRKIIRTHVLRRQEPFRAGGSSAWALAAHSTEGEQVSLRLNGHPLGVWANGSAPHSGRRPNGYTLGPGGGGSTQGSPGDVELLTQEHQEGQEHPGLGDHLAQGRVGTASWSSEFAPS

inhibition [5] [%]	inhibition [6] [%]	inhibition [7] [%]	inhibition [8] [%]	Imax [9] [%]	Compound	Time [1] [h]	Activity [2] [%]	Emax at 3 µmol/kg [3] [%]	Ratio Ki [4]	IC50 [10] [µM]
22					CNC(=O)[C@@]12C[C@@H]1[C@@H](n1cnc3c(NC)nc(C#Cc4ccccc4Cl)nc31)[C@H](O)[C@@H]2O	0.5	10.6	27.5	> 30	
25	47	20	3	28	CNC(=O)[C@@]12C[C@@H]1[C@@H](n1cnc3c(NC)nc(C#Cc4cccs4)nc31)[C@H](O)[C@@H]2O	1		100		
11		13			CNC(=O)[C@@]12C[C@@H]1[C@@H](n1cnc3c(NC)nc(C#Cc4cccnn4)nc31)[C@H](O)[C@@H]2O	0.5				
11		3			CNC(=O)[C@@]12C[C@@H]1[C@@H](n1cnc3c(NC)nc(C#Cc4ccsc4)nc31)[C@H](O)[C@@H]2O	0.5				
10		12			CNC(=O)[C@@]12C[C@@H]1[C@@H](n1cnc3c(NC)nc(C#Cc4cccc(C(F)(F)F)c4)nc31)C(O)C2O (single isomer, unassigned)	0.5				
16		11			CNC(=O)[C@@]12C[C@@H]1[C@@H](n1cnc3c(NC)nc(C#Cc4ccc(CO)cc4)nc31)[C@H](O)[C@@H]2O	1				
18		21			CNC(=O)[C@@]12C[C@@H]1[C@@H](n1cnc3c(NC)nc(C#Cc4ccc(-c5ccccc5)cc4)nc31)[C@H](O)[C@@H]2O	1	14.3	57.7		
25		27			CNC(=O)[C@@]12C[C@@H]1[C@@H](n1cnc3c(NC)nc(C#Cc4ncccn4)nc31)[C@H](O)[C@@H]2O	0.5		92.3		
30		19			CNC(=O)[C@@]12C[C@@H]1[C@@H](n1cnc3c(NC)nc(C#Cc4cc[nH]n4)nc31)[C@H](O)[C@@H]2O	0.5				
13		18			CNC(=O)[C@@]12C[C@@H]1[C@@H](n1cnc3c(NC)nc(C#Cc4cc5ccccc5o4)nc31)[C@H](O)[C@@H]2O	1		87.4		
12		20			CNC(=O)[C@@]12C[C@@H]1[C@@H](n1cnc3c(NC)nc(C#Cc4ccccc4OC)nc31)[C@H](O)[C@@H]2O	1		64.3		
13					CNC(=O)[C@@]12C[C@@H]1[C@@H](n1cnc3c(NC)nc(C#Cc4ccccn4)nc31)[C@H](O)[C@@H]2O	0.5	0	31.8		
38		15			CNC(=O)[C@@]12C[C@@H]1[C@@H](n1cnc3c(NC)nc(C#CC4CC4)nc31)[C@H](O)[C@@H]2O	1	19.1	54.6		
15		21			CNC(=O)[C@@]12C[C@@H]1[C@@H](n1cnc3c(NC)nc(C#Cc4cc(C)c(C)o4)nc31)[C@H](O)[C@@H]2O	1				
14					CNC(=O)[C@@]12C[C@@H]1[C@@H](n1cnc3c(NC)nc(C#Cc4cccc(F)c4)nc31)[C@H](O)[C@@H]2O	1	12.4	46.3		
	16				CNC(=O)[C@@]12C[C@@H]1[C@@H](n1cnc3c(NCc4cccc(Cl)c4)nc(C#Cc4ccc(F)c(F)c4)nc31)[C@H](O)[C@@H]2O	1	23.7			12.2
13					CNC(=O)[C@@]12C[C@@H]1[C@@H](n1cnc3c(NC)nc(C#Cc4ccc(Cl)cc4)nc31)[C@H](O)[C@@H]2O	0.5	4.6	40.4		
16		12			CNC(=O)[C@@]12C[C@@H]1[C@@H](n1cnc3c(NC)nc(C#Cc4cccnc4)nc31)[C@H](O)[C@@H]2O	0.5				
15		2			CNC(=O)[C@@]12C[C@@H]1[C@@H](n1cnc3c(NC)nc(C#Cc4ccncc4)nc31)[C@H](O)[C@@H]2O	1				
10		24			CNC(=O)[C@@]12C[C@@H]1[C@@H](n1cnc3c(NC)nc(C#Cc4ccc(OC)cc4)nc31)[C@H](O)[C@@H]2O	0.5				
8		26			CNC(=O)[C@@]12C[C@@H]1[C@@H](n1cnc3c(NC)nc(C#Cc4cccc(OC)c4)nc31)[C@H](O)[C@@H]2O	0.5				
27					CNC(=O)[C@@]12C[C@@H]1[C@@H](n1cnc3c(NC)nc(C#Cc4ccc(F)cc4)nc31)[C@H](O)[C@@H]2O	1	10.4	72	> 30	
					CNC(=O)[C@H]1O[C@@H](n2cnc3c(NCc4cccc(I)c4)ncnc32)[C@H](O)[C@@H]1O [IB-MECA]	1	38.7	94.1		
31		8			CNC(=O)[C@@]12C[C@@H]1[C@@H](n1cnc3c(NC)nc(C#Cc4nccs4)nc31)[C@H](O)[C@@H]2O	1	12.7	53.2		
20					CNC(=O)[C@@]12C[C@@H]1[C@@H](n1cnc3c(NC)nc(C#Cc4ccccc4F)nc31)[C@H](O)[C@@H]2O	0.5	9.8	56		
18					CNC(=O)[C@@]12C[C@@H]1[C@@H](n1cnc3c(NC)nc(C#Cc4ccccc4)nc31)[C@H](O)[C@@H]2O	0.5	5	44.1		
15		45			CNC(=O)[C@@]12C[C@@H]1[C@@H](n1cnc3c(NC)nc(C#CC4CCCCC4)nc31)[C@H](O)[C@@H]2O	1		64.1		
18		4			CCc1ccc(C#Cc2nc(NC)c3ncn([C@H]4[C@H](O)[C@H](O)[C@]5(C(=O)NC)C[C@H]45)c3n2)o1	1				
